Measurements reported in publication PMC2685149 (Nuclear medicine and biology, 2009).
Values joined by “and” are separate entries in the source; they are usually repeats but may differ in a detail not shown here. Identical values can stand only once. Bridge positions count the residues as written; N and C are the ends. Square brackets hold non-standard residues; d marks the D form. Peptide text beside a SMILES is read from it. * marks the point of attachment. DOTA = O=C(O)CN1CCN(CC(=O)O)CCN(CC(=O)*)CCN(CC(=O)O)CC1; Nle = CCCC[C@H](N)C(=O)O

How the values were obtained:
[1] = system: B16/F10 pulmonary metastatic melanoma-bearing C57 mice; experiment: Biodistribution in B16/F10 pulmonary metastatic melanoma-bearing C57 mice; format: in vivo, mouse; conditions: 16 days post the cell injection
Outline: (§1)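 Lung metastases were induced in C57 mice by tail-vein injection of 0.2 million cultured B16/F10 cells and used 16 days later. Normal C57 mice served as comparators. Each mouse got 0.037 MBq of HPLC-purified 111In-labelled test peptide by tail vein. Groups of 5 were killed at 2, 4 and 24 h, and organs were weighed and gamma-counted. Blood was taken as 6.5% of body weight. Ratios compare metastatic-lung with normal-lung uptake.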

[2] = as above; format: in vivo, mouse; conditions: C57, mouse, 0.037 MBq; for tissue uptake at 4 h / tissue uptake at 24 h / tissue uptake at 2 h: intravenous
Outline: as §1

B16/F10 melanoma cells [3] = experiment: Cellular efflux in B16/F10 cells; format: cell-based, murine; conditions: 2 h after incubating cells in culture media
Outline: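 B16/F10 cells were loaded with the HPLC-purified 111In-labelled test peptide for 2 h at 25°C, then rinsed twice with ice-cold pH 7.4 0.2% BSA/0.01 M PBS. Release of radioactivity into the culture medium was then followed. At 20, 40, 60, 90 and 120 min, cell-surface and intracellular activities were collected separately and gamma-counted.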

[4] = system: flank B16/F1 murine melanoma; conditions: cited from earlier work
B16/F10 melanoma cells [5] = experiment: Cellular internalization in B16/F10 cells; format: cell-based, murine; conditions: after 2 h incubation, 25°C
Outline: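 B16/F10 cells were washed with binding medium and incubated at 25°C for 20, 40, 60, 90 and 120 min (n=4) with about 200,000 cpm (0.019 pmol) of HPLC-purified 111In-labelled test peptide. Cells were rinsed with ice-cold PBS/BSA. Surface-bound activity was stripped with pH 4.5 acetate buffer (0.9% NaCl, 0.2% BSA). Cells were then lysed in 1 N NaOH for 5 min, and both fractions were gamma-counted.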

Stability in mouse serum = format: in vitro ADME; conditions: 37°C, 24 h
[6] = Biodistribution in normal C57 mice; format: in vivo; conditions: C57, mouse, 0.037 MBq, total radioactivity; for dose excreted: urine, percent injected dose, normal mice, Mean±SD, n=5
[7] = system: B16/F10 pulmonary melanoma metastases; conditions: mouse, in vivo
[8] = intestine, iv, total radioactivity
[9] = lung/blood, iv, total radioactivity
[10] = lung/kidney, iv, total radioactivity
[11] = lung/liver, iv, total radioactivity
[12] = lung/muscle, iv, total radioactivity

## CCCC[C@@H]1NC(=O)[C@@H](NC(=O)[C@H](CCC(=O)O)NC(=O)CNC(=O)CN2CCN(CC(=O)O)CCN(CC(=O)O)CCN(CC(=O)O)CC2)CCCCNC(=O)C[C@@H](C(N)=O)NC(=O)[C@H](C(C)C)NC(=O)[C@@H]2CCCN2C(=O)[C@H](CCCNC(=N)N)NC(=O)CNC(=O)[C@H](Cc2c[nH]c3ccccc23)NC(=O)[C@H](CCCNC(=N)N)NC(=O)[C@@H](Cc2ccccc2)NC(=O)[C@H](Cc2c[nH]cn2)NC(=O)[C@H](CCC(=O)O)NC1=O [^111In-DOTA-GlyGlu-CycMSH, ^111In-labeled 1,4,7,10-Tetraazacyclododecane-1,4,7,10-tetraacetic acid-Gly-Glu-c[Lys-Nle-Glu-His-DPhe-Arg-Trp-Gly-Arg-Pro-Val-Asp], metal not drawn] ({DOTA}-GEK[Nle]EH[dF]RWGRPVD-NH2; lactam 3-14; C-terminus assumed)
[1]; 2 h post-injection
  uptake in metastatic melanoma-bearing lung relative to normal lung: 25.0 times
[1]; 4 h post-injection
  uptake in metastatic melanoma-bearing lung relative to normal lung: 36.6 times
[1]; 24 h post-injection
  uptake in metastatic melanoma-bearing lung relative to normal lung: 9.7 times
[2]; [8]
  tissue uptake dose at 2 h: 7.7 ± 2.05 %ID
  tissue uptake dose at 4 h: 5.97 ± 0.48 %ID
  tissue uptake dose at 24 h: 0.11 ± 0.03 %ID
[2]; kidneys, total radioactivity
  tissue uptake at 4 h: 14.5 ± 0.21 %ID/g
  tissue uptake at 24 h: 15.1 ± 0.86 %ID/g
[2]; liver, total radioactivity
  tissue uptake at 4 h: 0.45 ± 0.05 %ID/g
[2]; lung
  tissue uptake at 4 h: 1.83 ± 0.12 %ID/g
  tissue uptake at 24 h: 0.29 ± 0.06 %ID/g
[2]; [9]
  tissue to tissue ratio at 2 h: 16.7
  tissue to tissue ratio at 4 h: 61
  tissue to tissue ratio at 24 h: 9.67
[2]; [10]
  tissue to tissue ratio at 2 h: 0.12
  tissue to tissue ratio at 4 h: 0.13
[2]; [11]
  tissue to tissue ratio at 2 h: 4.76
  tissue to tissue ratio at 4 h: 4.07
  tissue to tissue ratio at 24 h: 2.23
[2]; [12]
  tissue to tissue ratio at 2 h: 50
  tissue to tissue ratio at 4 h: 61
  tissue to tissue ratio at 24 h: 9.67
[2]; skin, total radioactivity
  tissue uptake at 2 h: 0.26 ± 0.22 %ID/g
  tissue uptake at 4 h: 0.36 ± 0.08 %ID/g
[2]; spleen, total radioactivity
  tissue uptake at 2 h: 0.26 ± 0.07 %ID/g
B16/F10 melanoma cells [3]
  activity remained inside the cells (efflux): 90.6±5.3% and ~90%
[4]; 2 h post-injection, flank B16/F1 murine melanoma-bearing mouse model
  tumor uptake: 10.40±1.40 % ID/g
[4]; 4 h post-injection, without affecting the tumor uptake
  reduction of renal uptake by negatively-charged -Gly-Glu- linker: 44%
B16/F10 melanoma cells [5]
  activity internalized in the cells: 79.7±10.1%
Stability in mouse serum
  stability in mouse serum: stable
[6]; intestine, iv
  tissue uptake dose at 2 h: 7.08 ± 1.54 %ID
  tissue uptake dose at 4 h: 4.65 ± 0.85 %ID
  tissue uptake dose at 24 h: 0.11 ± 0.08 %ID
[6]; kidneys, intravenous
  tissue uptake at 2 h: 14.1 ± 2.23 %ID/g
  tissue uptake at 24 h: 13.5 ± 1.48 %ID/g
[6]; liver, intravenous
  tissue uptake at 4 h: 0.38 ± 0.01 %ID/g
[6]; lung and muscle, iv
  tissue to tissue ratio at 24 h: 1.5
[6]; lung/blood, iv
  tissue to tissue ratio at 2 h: 8
  tissue to tissue ratio at 4 h: 2.5
  tissue to tissue ratio at 24 h: 1
[6]; lung/kidney, iv
  tissue to tissue ratio at 2 h: 0.01
  tissue to tissue ratio at 4 h: 0.01
[6]; lung/liver, iv
  tissue to tissue ratio at 4 h: 0.13
  tissue to tissue ratio at 24 h: 0.25
[6]; lung/muscle, iv
  tissue to tissue ratio at 2 h: 2.67
  tissue to tissue ratio at 4 h: 1.67
[6]; skin, intravenous
  tissue uptake at 4 h: 0.23 ± 0.08 %ID/g
[6]; stomach, intravenous
  tissue uptake at 2 h: 0.14 ± 0.07 %ID/g
[6]; iv, 2 h post-injection
  dose excreted: 84.7 ± 1.97%
[6]; iv, 4 h post-injection
  dose excreted: 89 ± 0.92%
[6]; iv, 24 h post-injection
  dose excreted: 96.06 ± 0.53%
[7]
  accumulation of activity in normal organs in whole-body SPECT/CT image: extremely low
